These results are taken from ChEMBL document CHEMBL1125466, “Synthesis and antiulcer activity of N-substituted N'-[3-[3-(piperidinomethyl)phenoxy]propyl]ureas: histamine H2-receptor antagonists with a potent mucosal protective activity” (J Med Chem, 1992).

The test system of experiment [1] is Rattus norvegicus. The experiment can be described thus: Gastric antisecretory activity in rat (in vivo). The experiment is classed as functional. An outline of the steps: (§1)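 Male Donryu or Wistar rats, 170-310 g, fasted 24 h. Under urethane anesthesia the pylorus was ligated (acute fistula). Compound, suspended in 1% gum arabic, given intraduodenally after the second gastric juice collection, usually at 10 mg/kg. Acid output compared with vehicle mean. Percent inhibition given as mean ± SE, 2-5 animals per group.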

Experiment [2] relates to Rattus norvegicus. Put plainly: In vivo gastric mucosal protective activity against gastric mucosal lesions induced by 0.6 N HCl in rats. On the set-up: concentration or dose not given beside the values. It is filed as functional, Gastric mucosa. The gist of the method:
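Male Donryu or Wistar rats, 150-230 g, deprived of food and water 24 h. Compound given orally (25 mg/kg) 1.5 h before 1 mL 0.6 N HCl po. Killed 1 h after HCl. Stomach fixed with 0.5% formalin, and glandular lesion lengths measured. Percent inhibition compared with vehicle, mean ± SE, 5-10 animals.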

Experiment [3] deals with Rattus norvegicus. The experiment can be described thus: In vivo gastric antisecretory activity in acute fistula rats. The experiment is classed as functional, Stomach. On the set-up: concentration or dose not given beside the values. An outline of the steps:
as §1

The target of experiment [4] is T1, Histamine H2 receptor (Cavia porcellus, UniProt P47747). The experiment can be described thus: In vitro inhibitory activity against histamine H2-receptor in isolated Guinea pig right atria. To be noted: read-out: pA2 (converted).
Experiment [5] concerns the target T1, Histamine H2 receptor. The experiment can be described thus: Compound was evaluated in vitro inhibitory activity against histamine H2 receptor in isolated Guinea pig right atria. To be noted: read-out: pA2 (converted).
Experiment [6] concerns Rattus norvegicus. The experiment can be described thus: In vivo gastric antisecretory activity in acute fistula rats. The experiment is classed as functional, Stomach. An outline of the steps:
as §1

Experiment [7] deals with Rattus norvegicus. Put plainly: In Vivo gastric Mucosal protective activity against gastric mucosal lesions induced by 0.6 N HCl in rats. (200 mg/kg, po). The experiment is classed as functional, Gastric mucosa. The gist of the method: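 Oral dosing at 200 mg/kg, 1.5 h before 1 mL of 0.6 N HCl, in male Donryu or Wistar rats (150-230 g) deprived of food and water 24 h. Killed 1 h later. Stomach formalin-fixed and glandular lesion length scored against vehicle. Percent inhibition given as mean ± SE.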

T1 sequence (P47747 whole entry): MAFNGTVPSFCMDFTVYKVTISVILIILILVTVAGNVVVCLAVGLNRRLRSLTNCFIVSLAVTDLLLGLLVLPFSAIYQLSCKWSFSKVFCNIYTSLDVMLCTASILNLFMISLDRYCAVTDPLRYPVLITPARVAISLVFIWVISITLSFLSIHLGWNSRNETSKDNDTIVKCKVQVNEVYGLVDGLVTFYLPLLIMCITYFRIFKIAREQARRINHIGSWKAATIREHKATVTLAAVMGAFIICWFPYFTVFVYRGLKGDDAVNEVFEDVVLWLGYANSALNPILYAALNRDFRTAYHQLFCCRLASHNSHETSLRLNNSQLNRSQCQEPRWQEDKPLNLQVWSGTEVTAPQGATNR

A word on the Inhibition: it is the relative decrease from the control value, in per cent. Consider `O=C(NCCCOc1cccc(CN2CCCCC2)c1)Nc1ccc(C(F)(F)F)cc1`, for which the AS activity class in the experiment with Rattus norvegicus [1] worked out at 1. Also, the values for the Inhibition with Rattus norvegicus [2] and with Rattus norvegicus [3] were 51% and 3.8%, respectively. The Kb on Histamine H2 receptor [4] is 1700 nM.

With `CCC(C)NC(=O)NCCCOc1cccc(CN2CCCCC2)c1` (stereo unspecified), in the experiment with Rattus norvegicus [1], the AS activity class came out at 2. Besides, the results for the Inhibition in the experiment with Rattus norvegicus [2] and in the experiment on Rattus norvegicus [3] were 17.7% and 55.1%, respectively. Besides, on Histamine H2 receptor [4], the Kb was 95.5 nM.

`O=C(NCCCOc1cccc(CN2CCCCC2)c1)NC1CC1`: the AS activity class with Rattus norvegicus [1] turned out to be 3. Besides, the results for the Inhibition in the experiment with Rattus norvegicus [2] and with Rattus norvegicus [3] were 49.4% and 87.5%, respectively. The Kb on Histamine H2 receptor [4] is 47.9 nM.

As for `COc1ccccc1NC(=O)NCCCOc1cccc(CN2CCCCC2)c1`, the AS activity class in the experiment with Rattus norvegicus [1] is 1. In addition, the results for the Inhibition in the experiment with Rattus norvegicus [2] and with Rattus norvegicus [3] were 31.7% and -57.4%, respectively. For the same compound, the Kb at Histamine H2 receptor [4] was 776 nM.

`Nc1cccc(NC(=O)NCCCOc2cccc(CN3CCCCC3)c2)c1` came in with an AS activity class with Rattus norvegicus [1] of 3. Besides, the Kb on Histamine H2 receptor [5] was 155 nM. Also, the Inhibition in the experiment on Rattus norvegicus [2] is 47.2%; in the experiment on Rattus norvegicus [6], 95%.

With `O=C(NCCF)NCCCOc1cccc(CN2CCCCC2)c1`, in the experiment on Rattus norvegicus [1], the AS activity class turned out to be 3. Further, the Inhibition in the experiment on Rattus norvegicus [2] was 36%; with Rattus norvegicus [3] it was 98.7%. Further, the Kb at Histamine H2 receptor [4] was 85.1 nM.

`O=C(NCCCOc1cccc(CN2CCCCC2)c1)Nc1cccc(Cl)c1` registered an AS activity class in the experiment on Rattus norvegicus [1] of 1. Further, the Inhibition in the experiment on Rattus norvegicus [2] is on record as 43.3%; in the experiment with Rattus norvegicus [3], -44.9%. Besides, the Kb at Histamine H2 receptor [4] was 316 nM.

Take `COc1ccc(N/C(S)=N/CCCOc2cccc(CN3CCCCC3)c2)cc1`: the Inhibition is 51.6% in the experiment on Rattus norvegicus [2] and -5.5% with Rattus norvegicus [3]. The Kb on Histamine H2 receptor [4] is 4370 nM.

Regarding `Cc1ccc(NC(=O)NCCCOc2cccc(CN3CCCCC3)c2)cc1`, the AS activity class with Rattus norvegicus [1] was determined as 1. For the same compound, the Inhibition in the experiment with Rattus norvegicus [2] is recorded as 40.1%; in the experiment with Rattus norvegicus [3], -45.5%. Moreover, the Kb on Histamine H2 receptor [4] is 631 nM.

Consider `NC(N)=Nc1nc(CSCC/C(N)=N/S(N)(=O)=O)cs1` [FAMOTIDINE], for which, in the experiment on Rattus norvegicus [7], the Inhibition was found to be 7.9%. Besides, on Histamine H2 receptor [4], the Kb is 100 nM.

In turn, `O=C(NCCCOc1cccc(CN2CCCCC2)c1)Nc1ccc([N+](=O)[O-])cc1` came in with an AS activity class in the experiment on Rattus norvegicus [1] of 1. At Histamine H2 receptor [5], the Kb was 178 nM. The Inhibition was found to be 23.4% with Rattus norvegicus [2] and 9% in the experiment on Rattus norvegicus [6].

With `CNC(=C[N+](=O)[O-])NCCSCc1ccc(CN(C)C)o1` [RANITIDINE], the Kb at Histamine H2 receptor [5] is 64.6 nM. In the experiment with Rattus norvegicus [7], the Inhibition is on record as -16.8%.

As for `CC(C)CNC(=O)NCCCOc1cccc(CN2CCCCC2)c1`, in the experiment with Rattus norvegicus [1], the AS activity class worked out at 2. The Inhibition is listed as 43.3% with Rattus norvegicus [2] and 40.3% with Rattus norvegicus [3]. Moreover, the Kb at Histamine H2 receptor [4] was 170 nM.

Take `CNC(=O)NCCCOc1cccc(CN2CCCCC2)c1`: the AS activity class in the experiment with Rattus norvegicus [1] was 3. Also, the Inhibition with Rattus norvegicus [2] came to 64.7%; in the experiment with Rattus norvegicus [3], 93.3%. Also, the Kb on Histamine H2 receptor [4] is 155 nM.

For `COc1ccc(NC(=O)NCCCOc2cccc(CN3CCCCC3)c2)c(OC)c1`, the AS activity class in the experiment on Rattus norvegicus [1] came to 1. The Inhibition in the experiment on Rattus norvegicus [2] was determined as 55.7%; in the experiment on Rattus norvegicus [3], 13.1%. For the same compound, the Kb on Histamine H2 receptor [4] is 2240 nM.

On to `CCOc1ccc(NC(=O)NCCCOc2cccc(CN3CCCCC3)c2)cc1`, for which the AS activity class in the experiment with Rattus norvegicus [1] amounted to 2. The results for the Inhibition in the experiment on Rattus norvegicus [2] and in the experiment on Rattus norvegicus [3] were 32.7% and 54.1%, respectively. Moreover, the Kb on Histamine H2 receptor [4] is 490 nM.

Turning to `O=C(NCCCOc1cccc(CN2CCCCC2)c1)NC1CCCCC1`, the AS activity class in the experiment on Rattus norvegicus [1] turned out to be 3. The Inhibition in the experiment on Rattus norvegicus [2] was 39.3%; with Rattus norvegicus [3] it was 77.9%. At Histamine H2 receptor [4], the Kb was 43.7 nM.

On to `O=C(NCCCOc1cccc(CN2CCCCC2)c1)Nc1cccc([N+](=O)[O-])c1`, for which, in the experiment with Rattus norvegicus [1], the AS activity class was found to be 1. Further, the Inhibition with Rattus norvegicus [2] was 40.9%; in the experiment on Rattus norvegicus [3] it was -23.9%. The Kb at Histamine H2 receptor [4] is 269 nM.

In the case of `O=C(NCCCOc1cccc(CN2CCCCC2)c1)Nc1ccc2c(c1)OCO2`, the AS activity class in the experiment with Rattus norvegicus [1] is 2. For the same compound, the figures for the Inhibition in the experiment on Rattus norvegicus [2] and in the experiment with Rattus norvegicus [3] were 47.1% and 48.9%, respectively. The Kb on Histamine H2 receptor [4] is 288 nM.

In turn, `COc1ccc(NC(=O)NCCCOc2cccc(CN3CCCCC3)c2)cc1` came in with an AS activity class in the experiment on Rattus norvegicus [1] of 3. The figures for the Inhibition in the experiment with Rattus norvegicus [2] and in the experiment with Rattus norvegicus [3] were 40.9% and 73.5%, respectively. For the same compound, the Kb on Histamine H2 receptor [4] is 631 nM.

Regarding `O=C(NCCCOc1cccc(CN2CCCCC2)c1)Nc1ccc(Cl)cc1`, in the experiment on Rattus norvegicus [1], the AS activity class stood at 1. For the same compound, the Inhibition is 33.9% with Rattus norvegicus [2] and 28.2% in the experiment on Rattus norvegicus [3]. The Kb at Histamine H2 receptor [4] was 631 nM.

`O=C(NCCCOc1cccc(CN2CCCCC2)c1)Nc1ccccc1`: the AS activity class with Rattus norvegicus [1] worked out at 1. The Inhibition was found to be 44.3% in the experiment on Rattus norvegicus [2] and 12.6% with Rattus norvegicus [3]. Besides, the Kb at Histamine H2 receptor [4] is 126 nM.

By inhibition is commonly meant the percentage by which the read-out fell short of the control. For the compound TEPRENONE, the inhibition in the experiment with Rattus norvegicus [7] (Gastric mucosa) came to 42.7%.

In turn, `CC(C)NC(=O)NCCCOc1cccc(CN2CCCCC2)c1` showed an AS activity class in the experiment on Rattus norvegicus [1] of 3. Besides, the Inhibition in the experiment on Rattus norvegicus [2] amounted to 72.9%; with Rattus norvegicus [3], 71.3%. Moreover, the Kb at Histamine H2 receptor [4] is 43.7 nM.

`CCCCNC(=O)NCCCOc1cccc(CN2CCCCC2)c1` returned an AS activity class in the experiment on Rattus norvegicus [1] of 3. The Inhibition was found to be 67.5% in the experiment on Rattus norvegicus [2] and 83% in the experiment with Rattus norvegicus [3]. Moreover, the Kb on Histamine H2 receptor [4] was 81.3 nM.

For `O=C(NCCCOc1cccc(CN2CCCCC2)c1)NCc1ccccc1`, the AS activity class with Rattus norvegicus [1] was 2. The Inhibition in the experiment with Rattus norvegicus [2] was found to be 61%; in the experiment with Rattus norvegicus [3], 54.2%. On Histamine H2 receptor [4], the Kb is 347 nM.

In turn, `O=C(NCCCOc1cccc(CN2CCCCC2)c1)Nc1cccc(C(F)(F)F)c1` gave an AS activity class in the experiment on Rattus norvegicus [1] of 1. For the same compound, the figures for the Inhibition with Rattus norvegicus [2] and in the experiment on Rattus norvegicus [3] were -4.9% and 7.8%, respectively. The Kb at Histamine H2 receptor [4] is 813 nM.

For the compound `COc1ccc(OC)c(NC(=O)NCCCOc2cccc(CN3CCCCC3)c2)c1`, in the experiment on Rattus norvegicus [1], the AS activity class was found to be 1. The results for the Inhibition in the experiment with Rattus norvegicus [2] and in the experiment with Rattus norvegicus [3] were 34.7% and -30.8%, respectively. Besides, the Kb on Histamine H2 receptor [4] was 158 nM.

In the experiment with Rattus norvegicus [1], `COc1cccc(NC(=O)NCCCOc2cccc(CN3CCCCC3)c2)c1` gave an AS activity class of 2. Moreover, the Inhibition is on record as 48.2% in the experiment with Rattus norvegicus [2] and 53.2% in the experiment on Rattus norvegicus [3]. Besides, the Kb on Histamine H2 receptor [4] was 200 nM.

Compound `CC(C)(C)NC(=O)NCCCOc1cccc(CN2CCCCC2)c1` returned an AS activity class with Rattus norvegicus [1] of 1. The Inhibition in the experiment with Rattus norvegicus [2] is given as 28.5%; in the experiment with Rattus norvegicus [3] it was -56%. Moreover, the Kb on Histamine H2 receptor [4] was 2090 nM.

For the compound `CCCNC(=O)NCCCOc1cccc(CN2CCCCC2)c1`, the AS activity class with Rattus norvegicus [1] was found to be 3. Further, the Inhibition in the experiment on Rattus norvegicus [2] worked out at 73.5%; in the experiment with Rattus norvegicus [3] it was 96.6%. Moreover, the Kb at Histamine H2 receptor [4] is 97.7 nM.

Consider `CN/C(=N\CCSCc1nc[nH]c1C)NC#N` [CIMETIDINE], for which, in the experiment on Rattus norvegicus [7], the Inhibition was -42.2%.

With `CCNC(=O)NCCCOc1cccc(CN2CCCCC2)c1` [DALCOTIDINE], the AS activity class with Rattus norvegicus [1] was found to be 3. The Inhibition came to 77.9% in the experiment on Rattus norvegicus [2] and 71.8% in the experiment with Rattus norvegicus [3]. For the same compound, on Histamine H2 receptor [4], the Kb is 40.7 nM.
